Compound activity (PubChem)
Env fusion inh = HIV envelope-mediated fusion inhibition; HeLa-JRFL Env/CEM21 cell fusion, luciferase; inhibition, % at 12.3 µM; actives 1.1% (n = 360,000); AID 651610;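 active = mean replicate inhibition score of at least 50 and every replicate individually at or above 50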
CDK5 inh = inhibitors of human CDK5/p35 kinase. inhibition, % at 10 µM. Recombinant CDK5/p35, ADP-Glo luminescence, 60 min. actives 0.01% (n = 330,000). Q00535+Q15078;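 active = highest replicate inhibition of at least 50% and at least 75% of replicates reaching 50%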
GSK3beta inhib = human GSK3beta kinase inhibition. GST-GSK3beta kinase, ADP-Glo luminescence, 60 min; active compounds read low. actives 0.038% (n = 300,000). activity score (negative = inhibition), % at 10 µM;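 active = more than half of replicate wells score below -50%, meaning over 50% inhibition versus plate controls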
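test system = GST-tagged human GSK3beta kinase, cell-free | reagent = 25 µM ATP with peptide substrate | dosing = one dose of 10 µM per compound | schedule = 60 min reaction, RT | detection = luminescent ADP-Glo measurement of ADP formed | control set = DMSO neutral wells and GW8510 at 20 µM as positive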
GSK3 alpha inh = inhibitors of human GSK-3 alpha kinase; inhibition, % at 10 µM; actives 0.1% (n = 320,000); ADP-Glo luminescence, 60 min; P49840;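 active = more than half of replicates show inhibition above 20%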;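 note: GST-tagged GSK-3 alpha with peptide substrate and 25 µM ATP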
GSIS activator = primary screen for activators of insulin secretion dependent on glucose, INS-1E cells, GLuc reporter luminescence; INS-1E GLuc reporter insulin secretion, 2-3 h; activation, % at 16.6 µM; actives 0.61% (n = 370,000); AID 743287;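 active = lowest replicate activation of at least 40%, so every replicate reaches that level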
STK33 kinase inh = inhibitors of human STK33 kinase; inhibition, % at 10 µM; purified STK33, MBP phosphorylation, ADP-Glo luminescence; actives 0.073% (n = 320,000); Q9BYT3;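 active = inhibition at or above 25%, using the most active replicate where run in duplicate; inactive = inhibition below 25%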
Target sequence (Q9BYT3 whole entry, looked up): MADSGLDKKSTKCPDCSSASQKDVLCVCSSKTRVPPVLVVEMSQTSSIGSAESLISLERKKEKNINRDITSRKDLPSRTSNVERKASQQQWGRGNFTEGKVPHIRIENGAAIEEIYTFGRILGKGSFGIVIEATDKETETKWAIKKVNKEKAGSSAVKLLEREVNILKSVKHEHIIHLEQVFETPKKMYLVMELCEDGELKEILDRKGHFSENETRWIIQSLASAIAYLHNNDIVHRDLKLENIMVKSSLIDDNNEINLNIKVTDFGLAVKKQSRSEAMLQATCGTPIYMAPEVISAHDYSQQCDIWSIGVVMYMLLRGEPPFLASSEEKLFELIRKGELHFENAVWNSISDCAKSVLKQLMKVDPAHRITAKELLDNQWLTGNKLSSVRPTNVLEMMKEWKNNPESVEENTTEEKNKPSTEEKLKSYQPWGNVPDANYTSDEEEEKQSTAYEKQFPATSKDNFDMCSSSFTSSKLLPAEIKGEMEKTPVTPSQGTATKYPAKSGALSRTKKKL
A number is an active result; [ ] = remark or other dose. Only some compounds are listed: those with a hit (about 1.4% of all), similar ones and a draw of the others.

Screening COc1ccc2c3c(n(C)c2c1)[C@@H](CO)N(CC1CC1)CC31CCN(C(=O)Nc2c(C)noc2C)CC1 returned GSIS activator inactive.
Screening N#C[C@@H]1[C@H](c2ccc(C#CC3CCCC3)cc2)[C@@H](CO)N1C(=O)Nc1ccc(F)cc1 returned Env fusion inh inactive and GSIS activator inactive.
`O=C(COc1ccc(Cl)cc1)NCCS(=O)(=O)N1CCN(c2ccccc2F)CC1` gave Env fusion inh inactive, CDK5 inh inactive, GSK3beta inhib inactive, GSK3 alpha inh inactive, GSIS activator 41 and STK33 kinase inh inactive.
CC1(C)OC(=O)C2=C(C[C@@H](CCc3ccccc3)O[C@@H]2c2ccc(F)cc2)O1 was read as Env fusion inh inactive and GSIS activator inactive.
COc1ccccc1NC(C)=O was read as CDK5 inh inactive, GSK3beta inhib inactive, GSK3 alpha inh inactive and STK33 kinase inh inactive.
CCCCCCCCN1C(=O)[C@H](CC(=O)NCc2ccccc2)C[C@@]2(C(=O)OC)CC(C)(C)CC=C12 was read as Env fusion inh inactive and GSIS activator inactive.
`O=S(Cc1ccc(Br)cc1)Cc1nnc(SCc2ccc(Cl)cc2)n1-c1ccccc1` (configuration not stated) gave Env fusion inh 65.4, CDK5 inh inactive, GSK3beta inhib inactive, GSK3 alpha inh inactive and STK33 kinase inh inactive.
For Cn1c(N)c(C(c2ccccc2)c2c(N)n(C)c(=O)n(C)c2=O)c(=O)n(C)c1=O the results were GSK3beta inhib inactive, GSK3 alpha inh inactive, GSIS activator 41.1 and STK33 kinase inh inactive.
`N#Cc1sc2nc(C3CC3)cc(-c3ccccc3)c2c1N` gave Env fusion inh inactive, CDK5 inh inactive, GSK3beta inhib inactive, GSK3 alpha inh inactive, GSIS activator 49 and STK33 kinase inh inactive.
`COc1cc(-c2cc(OC)c(O)c(OC)c2)cc(OC)c1O` gave Env fusion inh 78, CDK5 inh inactive and GSIS activator inactive.
CC(C)CN(C(=O)COC(=O)C12CC3CC(CC(Cl)(C3)C1)C2)c1c(N)n(Cc2ccccc2)c(=O)[nH]c1=O was read as Env fusion inh inactive, CDK5 inh inactive, GSK3beta inhib inactive, GSK3 alpha inh inactive, GSIS activator inactive and STK33 kinase inh inactive.
`C[C@H](CO)N1C[C@H](C)[C@H](CN(C)S(=O)(=O)c2ccccc2)Oc2cc(-c3cccc(F)c3)ccc2S1(=O)=O` gave Env fusion inh 83[16.7 µM] and GSIS activator inactive.
For COc1ccccc1CNC(=O)C[C@@H]1C[C@@H]2c3cc(NC(=O)c4cccnc4)ccc3O[C@@H]2[C@@H](CO)O1 the results were Env fusion inh inactive and GSIS activator inactive.
For Cc1cccc(NC(=O)c2nc[nH]c2C(=O)NCCCCCCNC(=O)c2[nH]cnc2C(=O)Nc2cccc(C)c2)c1 the results were Env fusion inh inactive, CDK5 inh inactive, GSK3 alpha inh inactive, GSIS activator inactive and STK33 kinase inh inactive.
`C[C@@H]1CN([C@@H](C)CO)C(=O)Cc2cc(NS(=O)(=O)c3cn(C)cn3)ccc2O[C@H]1CN(C)Cc1ccccc1` gave Env fusion inh inactive and GSIS activator inactive.
For CCOC(=O)[C@]12CCC=C1N(Cc1ccc3c(c1)OCO3)C(=O)[C@H](CC(=O)NCC13CC4CC(CC(C4)C1)C3)C2 the results were Env fusion inh 77 and GSIS activator inactive.
Screening CS(=O)(=O)c1ccc(C(=O)OCc2nnc(-c3ccccc3)o2)cc1[N+](=O)[O-] returned Env fusion inh inactive, CDK5 inh inactive, GSK3beta inhib inactive and GSIS activator 71.
`Cc1ccc2c(c1)c(-c1ccccc1)nc1nncn12` gave Env fusion inh inactive, CDK5 inh inactive, GSK3beta inhib inactive, GSK3 alpha inh inactive, GSIS activator 46.4 and STK33 kinase inh inactive.
`COC(CN(C(=O)CCl)C(C(=O)NC1CCCCC1)c1ccccc1C)OC` (configuration not stated) gave Env fusion inh 59, CDK5 inh inactive, GSK3beta inhib inactive, GSK3 alpha inh inactive, GSIS activator inactive and STK33 kinase inh inactive.
Screening CCOC(=O)C1=C[C@@H](C(C)(C)C)N(S(=O)(=O)c2ccc(C)cc2)[C@H]1c1ccc(OC)cc1 returned Env fusion inh inactive and GSIS activator inactive.
For O=C(Nc1cc(C(F)(F)F)ccc1F)C1Cc2c(-c3ccccc3Oc3ccccc3)ccnc2O1 (configuration not stated) the results were Env fusion inh 79.
`CCOC(=O)Nc1ccc([N+](=O)[O-])cc1C` gave CDK5 inh inactive, GSK3beta inhib inactive, GSK3 alpha inh inactive, GSIS activator inactive and STK33 kinase inh inactive.
Cc1cccc(COCC(Cc2ccccc2)N2CCN(C(=O)c3cccc(Cl)c3)CCC2=O)c1 (configuration not stated) was read as Env fusion inh 66, CDK5 inh inactive, GSK3beta inhib inactive, GSIS activator inactive and STK33 kinase inh inactive.
Screening Cc1noc(C)c1NC(=O)N(C)C[C@H]1OCCCC[C@@H](C)Oc2ccc(NS(=O)(=O)c3ccc(F)cc3)cc2C(=O)N([C@H](C)CO)C[C@@H]1C returned Env fusion inh 59.9[16.7 µM] and GSIS activator inactive.
Screening Cc1nc2ccccc2c2c1CC(C(C)(Cl)Br)O2 (configuration not stated) returned Env fusion inh 73.9, CDK5 inh inactive, GSK3beta inhib inactive, GSK3 alpha inh inactive, GSIS activator inactive and STK33 kinase inh inactive.
Screening COC(=O)[C@@]12C[C@@H](CC(=O)NCc3ccc(OC)c(OC)c3)C(=O)N(CCc3ccc(OC)c(OC)c3)C1=CCC(C)(C)C2 returned Env fusion inh 67 and GSIS activator inactive.
Cn1c(=O)[nH]c(=O)c2c1nc(NC1CCCC1)n2Cc1ccccc1 was read as Env fusion inh inactive, CDK5 inh inactive, GSK3beta inhib inactive, GSK3 alpha inh inactive, GSIS activator 46 and STK33 kinase inh inactive.
For CN(CCOc1ccc(-c2ccn(S(=O)(=O)c3ccc(Cl)cc3)n2)cc1)c1ccccn1 the results were Env fusion inh 60, CDK5 inh inactive, GSK3beta inhib inactive, GSK3 alpha inh inactive and STK33 kinase inh inactive.
Screening Cc1ccc(C(=O)N2CCN(c3ccc(NC(=O)c4ccc5c(c4)OCCO5)cc3)CC2)cc1 returned Env fusion inh 65, CDK5 inh inactive, GSK3beta inhib inactive, GSK3 alpha inh inactive, GSIS activator inactive and STK33 kinase inh inactive.
`CCOC(=O)[C@@H]1[C@H]2COc3ccc(Br)cc3[C@@H]2N2C(=O)N(c3cccc(F)c3)C(=O)[C@@]12C` gave Env fusion inh 75, CDK5 inh inactive, GSK3beta inhib inactive, GSK3 alpha inh inactive, GSIS activator inactive and STK33 kinase inh inactive.
Cc1nn(-c2ccccn2)c2c1C(=O)C(Br)CC2 (configuration not stated) was read as CDK5 inh inactive.
For C[C@H]1CCCCO[C@H](CN(C)C(=O)Nc2ccc(C(F)(F)F)cc2)[C@@H](C)CN([C@@H](C)CO)C(=O)c2cc(NC(=O)c3ccncc3)ccc2O1 the results were Env fusion inh 56.3[16.7 µM] and GSIS activator inactive.
Cc1cccc(Nc2nc(N)c([N+](=O)[O-])c(N3CCOCC3)n2)c1 was read as CDK5 inh inactive, GSK3beta inhib inactive, GSK3 alpha inh inactive and STK33 kinase inh inactive.
